Test results published in ChEMBL document CHEMBL3351997, “Synthesis of novel tylophorine derivatives and evaluation of their anti-inflammatory activity” (ACS Med Chem Lett, 2014).

How the values were obtained:
[1] = Antiinflammatory activity against BALB/c mouse splenocytes assessed as inhibition of LPS-induced TNFalpha production after 4 hrs by ELISA; type: functional, cell-based; settings: Splenocyte
In short: (§1)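 Splenocytes from BALB/c mice were cultured with LPS (100 ng/mL) plus compound for 4 h or 24 h. TNF-α in the supernatants was measured by ELISA. Values are mean ± SD of at least three independent experiments, each run in duplicate.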

[2] = Antiinflammatory activity against BALB/c mouse splenocytes assessed as inhibition of LPS-induced TNFalpha production after 24 hrs by ELISA; type: functional, cell-based; settings: Splenocyte; in short: as §1
RAW264.7 [3] = assay: Antiinflammatory activity against mouse RAW264.7 cells assessed as inhibition of LPS-induced TNFalpha production after 6 hrs by ELISA; type: functional, cell-based; settings: RAW264.7, 6 h
RAW264.7 [4] = assay: Cytotoxicity against mouse RAW264.7 cells after 48 hrs by MTT assay; type: cell-based; settings: RAW264.7, 48 h
In short: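 Raw 264.7 murine macrophages were cultured with a range of compound concentrations for 48 h, with vehicle-treated cells as control. The 50% cytotoxic concentration (CC50) was determined, with values representative of three experiments.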

T-cell [5] = assay: Induction of Foxp3 expression in B6 Foxp3-GFP mouse CD4-positive T cells assessed as increase in iTregs at 100 nM after 3 days by flow cytometry; type: functional
In short: (§2)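 Naive CD4+ T cells were sorted from B6 Foxp3-GFP reporter mice and cultured with compound plus TGF-β (5 ng/mL) for 3 days. Harvested cells were read by flow cytometry as the percentage of GFP+ (Foxp3+) iTregs. Values are mean ± SD of at least three independent experiments, each run in duplicate.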

T-cell [6] = assay: Inhibition of Foxp3 expression in B6 Foxp3-GFP mouse CD4-positive T cells assessed as iTregs at 100 nM after 3 days by flow cytometry; type: functional; settings: for inhibition at 0.1 µM: Mus musculus, T-cell, 72 h; in short: as §2
T-cell [7] = assay: Induction of Foxp3 expression in B6 Foxp3-GFP mouse CD4-positive T cells assessed as increase in iTregs at 1 uM after 3 days by flow cytometry; type: functional; in short: as §2
T-cell [8] = assay: Induction of Foxp3 expression in B6 Foxp3-GFP mouse CD4-positive T cells at 1 uM after 3 days by flow cytometry in presence of 5 ng/ml TGF-beta (reference value: 37.15 %); type: functional; in short: as §2
T-cell [9] = assay: Induction of Foxp3 expression in B6 Foxp3-GFP mouse CD4-positive T cells at 100 nM after 3 days by flow cytometry in presence of 5 ng/ml TGF-beta (reference value: 37.15 %); type: functional; in short: as §2
T-cell [10] = assay: Induction of Foxp3 expression in B6 Foxp3-GFP mouse CD4-positive T cells at 10 nM after 3 days by flow cytometry in presence of 5 ng/ml TGF-beta (reference value: 37.15 %); type: functional; in short: as §2
T-cell [11] = assay: Induction of Foxp3 expression in B6 Foxp3-GFP mouse CD4-positive T cells at 1 nM after 3 days by flow cytometry in presence of 5 ng/ml TGF-beta; type: functional; in short: as §2
T-cell [12] = assay: Induction of Foxp3 expression in B6 Foxp3-GFP mouse CD4-positive T cells at 1 nM after 3 days by flow cytometry in presence of 5 ng/ml TGF-beta (reference value: 37.15 %); type: functional; in short: as §2
[13] = Solubility of the compound in DMSO; type: physicochemical
RAW264.7 [14] = assay: Cytotoxicity against mouse RAW264.7 cells assessed as cell death at 1 uM after 48 hrs by MTT assay; type: cell-based; settings: raw264.7, 48 h
[15] = Solubility of the compound in water; type: physicochemical; settings: buffer

Structure (SMILES)	IC50 [1]	IC50 [2]	IC50 (RAW264.7 [3])	IC50 (RAW264.7 [4])	Activity (T-cell [7])	also measured
COc1cc2c3c(c4cc(OC)c(OC)cc4c2cc1OC)[C@@H](O)[C@H]1CCCN1C3	0.133 µM	0.783 µM	0.238 µM	0.242 µM	–	Activity (T-cell [5]): 12%
COc1cc2c3c(c4cc(OC)c(OC)cc4c2cc1OC)[C@H](O)[C@H]1CCCN1C3	0.61 µM	0.965 µM	0.817 µM	1.16 µM	–	Activity (T-cell [5]): 5%
CC1(C)C2CC[C@]1(S(=O)(=O)O)C(=O)C2.COc1cc2c3c(c4cc(OC)c(OC)cc4c2cc1OC)CN1CCCC1C3 (centres undefined)	0.03 µM	0.338 µM	0.027 µM	0.033 µM	–	inhibition at 0.1 µM (T-cell [6]): 2%
COc1cc(/C=C/C(=O)O)ccc1O.COc1cc2c3c(c4cc(OC)c(OC)cc4c2cc1OC)CN1CCCC1C3 (centres undefined)	0.213 µM	0.329 µM	0.135 µM	0.093 µM	–	Activity (T-cell [5]): 0.8%
COc1cc2c3c(c4cc(OC)c(OC)cc4c2cc1OC)CN1CCCC1C3.O=C(O)c1cc(S(=O)(=O)O)ccc1O (centres undefined)	0.21 µM	0.16 µM	0.283 µM	0.16 µM	–	Activity (T-cell [5]): 29%
COc1cc2cc(CN3CCC[C@H]3CO)c3cc(OC)c(OC)cc3c2cc1OC	265 µM	304 µM	307 µM	422 µM	0.2%	–
COC(=O)[C@@H]1CCCN1C(=O)c1cc2cc(OC)c(OC)cc2c2cc(OC)c(OC)cc12	211 µM	363 µM	217 µM	320 µM	5%	–
COc1cc2cc(CN3CCCCC3C(=O)O)c3cc(OC)c(OC)cc3c2cc1OC (centres undefined)	292 µM	389 µM	354 µM	357 µM	0.7%	–
COC(=O)C1CCCCN1C(=O)c1cc2cc(OC)c(OC)cc2c2cc(OC)c(OC)cc12 (centres undefined)	301 µM	329 µM	227 µM	116 µM	7%	–
COc1cc2cc(CN3CCC[C@H]3C(=O)O)c3cc(OC)c(OC)cc3c2cc1OC	234 µM	231 µM	200 µM	418 µM	2%	–
COC(=O)[C@@H]1CCCN1Cc1cc2cc(OC)c(OC)cc2c2cc(OC)c(OC)cc12	153 µM	275 µM	216 µM	469 µM	19%	–
COc1cc2cc(CN3CCCCC3CO)c3cc(OC)c(OC)cc3c2cc1OC (centres undefined)	38 µM	92 µM	41 µM	513 µM	41%	Activity (T-cell [8]): 73.94%; Activity (T-cell [9]): 51.92%; Activity (T-cell [10]): 41.25%; Activity (T-cell [11]): 100%; Activity (T-cell [12]): 40.42%
COc1cc2cc(CN3CCC(O)CC3)c3cc(OC)c(OC)cc3c2cc1OC	265 µM	273 µM	231 µM	132 µM	5%	–
COC(=O)CCCCCNC(=O)c1cc2cc(OC)c(OC)cc2c2cc(OC)c(OC)cc12	156 µM	257 µM	241 µM	423 µM	16%	–
COc1cc2cc(C(=O)NCCCCCCO)c3cc(OC)c(OC)cc3c2cc1OC	251 µM	317 µM	236 µM	305 µM	7%	–
COC(=O)CCCCCNCc1cc2cc(OC)c(OC)cc2c2cc(OC)c(OC)cc12	115 µM	213 µM	227 µM	515 µM	47%	–
COc1cc2c3c(c4cc(OC)c(OC)cc4c2cc1OC)[C@H](O)[C@@H]1CCCN1C3	0.02 µM	0.097 µM	0.036 µM	0.053 µM	–	solubility [13]: soluble; Activity (T-cell [9]): 40%; Activity (RAW264.7 [14]): Toxic; Activity (T-cell [5]): 39%
COc1cc2c3c(c4cc(OC)c(OC)cc4c2cc1OC)[C@@H](O)[C@@H]1CCCN1C3	0.37 µM	1.29 µM	0.35 µM	1.06 µM	–	Activity (T-cell [5]): 29%
COc1cc2c3c(c4cc(OC)c(OC)cc4c2cc1OC)CN1CCCC1C3 (racemic) [(+/-)-TYLOPHORINE]	–	–	–	–	–	inhibition (INH) (T-cell [6]): 34%
COc1cc2c3c(c4cc(OC)c(OC)cc4c2cc1OC)CN1CCC[C@H]1C3 [(S)-TYLOPHORINE]	–	–	–	–	–	inhibition at 0.1 µM (T-cell [6]): 44%
COc1cc2c3c(c4cc(OC)c(OC)cc4c2cc1OC)CN1CCCC1C3.O=C(O)CC(O)C(=O)O (centres undefined) [TYLOPHORINE 2-HYDROXYSUCCINIC ACID SALT]	–	–	–	–	–	solubility [15]: soluble
COc1cc2c3c(c4cc(OC)c(OC)cc4c2cc1OC)CN1CCCC1C3.O=C(O)c1ccccc1 (centres undefined) [TYLOPHORINE BENZOIC ACID SALT]	–	–	–	–	–	inhibition (INH) (T-cell [6]): 1%
COc1cc2c3c(c4cc(OC)c(OC)cc4c2cc1OC)CN1CCCC1C3.I (centres undefined) [TYLOPHORINE HYDROIODIDE]	–	–	–	–	–	inhibition (INH) (T-cell [6]): 12%
COc1cc2c3c(c4cc(OC)c(OC)cc4c2cc1OC)CN1CCCC1C3.Nc1ccc(S(=O)(=O)O)cc1 (centres undefined) [TYLOPHORINE P-AMINOBENZENESULFONIC ACID SALT]	0.215 µM	0.193 µM	0.248 µM	0.175 µM	–	inhibition at 0.1 µM (T-cell [6]): 3%
COc1cc2c3c(c4cc(OC)c(OC)cc4c2cc1OC)CN1CCCC1C3.O=C(O)c1ccc(O)cc1 (centres undefined) [TYLOPHORINE P-HYDROXYBENZOIC ACID SALT]	0.76 µM	0.972 µM	0.511 µM	0.651 µM	–	inhibition at 0.1 µM (T-cell [6]): 5%
COc1cc2c3c(c4cc(OC)c(OC)cc4c2cc1OC)CN1CCCC1C3.O=C(O)c1ccccc1O (centres undefined) [TYLOPHORINE SALICYLIC ACID SALT]	–	–	–	–	–	inhibition (INH) (T-cell [6]): 4%
